Test results taken from ChEMBL document CHEMBL5046323, “Discovery of Phospholipase D Inhibitors with Improved Drug-like Properties and Central Nervous System Penetrance” (ACS Med Chem Lett, 2022).
Converted amounts (≈) assume the structure as drawn.

Experiments:
[1] = Drug concentration in sc dosed C57BL/6 mouse brain measured after 30 mins by LC-FTICR-MS analysis; format: ADME, organism-based; conditions: read-out: Ct
Procedure, shortened: (§1)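 Mice dosed subcutaneously at 10 mg/kg 15, 30 or 60 min before injection of 1-butanol-d10; tissues (liver, brain) collected 15 min after butanol injection for compound levels.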

[2] = Apparent permeability in dog MDCK cells with low MDR1 expression
[3] = Microsomal stability in rat liver microsomes assessed as intrinsic clearance; format: ADME, Microsome; conditions: read-out: CLH
Procedure, shortened: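 Intrinsic clearance (CLint) determined in rat or human liver microsomes.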

[4] = Plasma protein binding in rat; format: ADME, cell-free
[5] = Tmax in po dosed rat; format: ADME, organism-based; conditions: in vivo
Procedure, shortened: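 Rat oral PK, average of two experiments with n = 3 rats each; formulation HPMC/Tween.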

[6] = Unbound brain-to-plasma concentration ratio in rat; format: ADME; conditions: read-out: K(p,uu,brain)
Procedure, shortened: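 Kpu,u is the ratio of free compound concentration in brain over free concentration in plasma at steady state, determined by rat infusion.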

[7] = target: Cytochrome P450 2C19 (Homo sapiens, UniProt P33261); assay: Inhibition of CYP2C19 (unknown origin); format: ADME
Chain of Cytochrome P450 2C19 (P33261 whole entry): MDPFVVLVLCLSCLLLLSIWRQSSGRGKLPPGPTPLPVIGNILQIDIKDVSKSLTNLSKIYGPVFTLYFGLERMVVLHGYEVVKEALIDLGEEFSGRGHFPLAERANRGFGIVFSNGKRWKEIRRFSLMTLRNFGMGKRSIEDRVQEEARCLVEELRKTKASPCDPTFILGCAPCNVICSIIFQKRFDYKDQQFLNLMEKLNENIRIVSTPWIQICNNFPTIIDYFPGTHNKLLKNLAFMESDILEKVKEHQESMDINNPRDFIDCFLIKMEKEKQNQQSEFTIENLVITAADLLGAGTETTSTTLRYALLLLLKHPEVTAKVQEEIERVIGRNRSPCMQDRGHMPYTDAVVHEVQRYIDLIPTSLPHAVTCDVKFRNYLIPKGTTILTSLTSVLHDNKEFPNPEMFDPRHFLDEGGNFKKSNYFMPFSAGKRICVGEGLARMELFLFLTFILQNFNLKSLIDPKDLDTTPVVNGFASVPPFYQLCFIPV

[8] = Unbound clearance in iv dosed rat administered as cassette dose; format: ADME, organism-based; conditions: in vivo
Procedure, shortened: (§2)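 Rat IV clearance from cassette dosing; unbound clearance calculated as CL/fu.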

[9] = system: MDR1 (P-gp); assay: Efflux ratio of apparent permeability from basolateral to apical side over apical to basolateral side in dog MDCK-MDR1 cells; format: ADME, cell-based, Canis lupus familiaris
Procedure, shortened: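 Efflux ratio calculated as Papp(B–A)/Papp(A–B) across MDR1-transfected MDCK monolayers.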

[10] = Drug concentration in sc dosed C57BL/6 mouse brain measured after 60 mins by LC-FTICR-MS analysis; format: ADME, organism-based; conditions: read-out: Ct; procedure, shortened: as §1
[11] = target: Cytochrome P450 2D6 (Homo sapiens, UniProt P10635); assay: Inhibition of CYP2D6 (unknown origin); format: ADME
Chain of Cytochrome P450 2D6 (P10635 whole entry): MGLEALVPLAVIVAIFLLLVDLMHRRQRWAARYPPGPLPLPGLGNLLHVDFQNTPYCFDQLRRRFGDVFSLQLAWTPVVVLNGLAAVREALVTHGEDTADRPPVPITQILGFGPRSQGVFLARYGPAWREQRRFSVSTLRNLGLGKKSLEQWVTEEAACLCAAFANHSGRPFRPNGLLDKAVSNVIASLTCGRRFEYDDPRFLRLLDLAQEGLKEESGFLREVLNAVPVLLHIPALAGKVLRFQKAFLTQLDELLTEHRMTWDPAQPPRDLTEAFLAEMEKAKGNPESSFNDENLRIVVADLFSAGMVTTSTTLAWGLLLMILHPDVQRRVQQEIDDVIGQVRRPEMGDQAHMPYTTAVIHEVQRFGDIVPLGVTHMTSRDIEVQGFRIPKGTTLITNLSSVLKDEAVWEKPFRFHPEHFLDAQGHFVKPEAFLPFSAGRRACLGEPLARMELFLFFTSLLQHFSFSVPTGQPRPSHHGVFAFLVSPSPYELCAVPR

[12] = target: Cytochrome P450 3A4 (Homo sapiens, UniProt P08684); assay: Inhibition of CYP3A4 (unknown origin); format: ADME
Chain of Cytochrome P450 3A4 (P08684 whole entry): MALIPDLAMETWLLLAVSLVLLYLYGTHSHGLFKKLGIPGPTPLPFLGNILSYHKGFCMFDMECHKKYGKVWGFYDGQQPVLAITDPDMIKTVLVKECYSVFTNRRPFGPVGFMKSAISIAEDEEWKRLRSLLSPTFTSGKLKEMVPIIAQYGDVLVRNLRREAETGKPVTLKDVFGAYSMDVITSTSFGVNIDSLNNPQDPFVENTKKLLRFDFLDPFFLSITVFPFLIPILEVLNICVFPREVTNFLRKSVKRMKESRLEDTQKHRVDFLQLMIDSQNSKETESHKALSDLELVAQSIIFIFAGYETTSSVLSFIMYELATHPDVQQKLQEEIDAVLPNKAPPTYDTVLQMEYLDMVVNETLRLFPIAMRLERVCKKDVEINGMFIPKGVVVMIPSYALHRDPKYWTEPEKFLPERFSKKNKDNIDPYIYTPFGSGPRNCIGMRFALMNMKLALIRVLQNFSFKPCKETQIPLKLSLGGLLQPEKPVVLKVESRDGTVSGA

[13] = Clearance in iv dosed rat administered as cassette dose; format: ADME, organism-based; conditions: in vivo; procedure, shortened: as §2
[14] = target: Voltage-gated inwardly rectifying potassium channel KCNH2 (Homo sapiens, UniProt Q12809); assay: Inhibition of human ERG; format: toxicity
Chain of Voltage-gated inwardly rectifying potassium channel KCNH2 (Q12809 whole entry): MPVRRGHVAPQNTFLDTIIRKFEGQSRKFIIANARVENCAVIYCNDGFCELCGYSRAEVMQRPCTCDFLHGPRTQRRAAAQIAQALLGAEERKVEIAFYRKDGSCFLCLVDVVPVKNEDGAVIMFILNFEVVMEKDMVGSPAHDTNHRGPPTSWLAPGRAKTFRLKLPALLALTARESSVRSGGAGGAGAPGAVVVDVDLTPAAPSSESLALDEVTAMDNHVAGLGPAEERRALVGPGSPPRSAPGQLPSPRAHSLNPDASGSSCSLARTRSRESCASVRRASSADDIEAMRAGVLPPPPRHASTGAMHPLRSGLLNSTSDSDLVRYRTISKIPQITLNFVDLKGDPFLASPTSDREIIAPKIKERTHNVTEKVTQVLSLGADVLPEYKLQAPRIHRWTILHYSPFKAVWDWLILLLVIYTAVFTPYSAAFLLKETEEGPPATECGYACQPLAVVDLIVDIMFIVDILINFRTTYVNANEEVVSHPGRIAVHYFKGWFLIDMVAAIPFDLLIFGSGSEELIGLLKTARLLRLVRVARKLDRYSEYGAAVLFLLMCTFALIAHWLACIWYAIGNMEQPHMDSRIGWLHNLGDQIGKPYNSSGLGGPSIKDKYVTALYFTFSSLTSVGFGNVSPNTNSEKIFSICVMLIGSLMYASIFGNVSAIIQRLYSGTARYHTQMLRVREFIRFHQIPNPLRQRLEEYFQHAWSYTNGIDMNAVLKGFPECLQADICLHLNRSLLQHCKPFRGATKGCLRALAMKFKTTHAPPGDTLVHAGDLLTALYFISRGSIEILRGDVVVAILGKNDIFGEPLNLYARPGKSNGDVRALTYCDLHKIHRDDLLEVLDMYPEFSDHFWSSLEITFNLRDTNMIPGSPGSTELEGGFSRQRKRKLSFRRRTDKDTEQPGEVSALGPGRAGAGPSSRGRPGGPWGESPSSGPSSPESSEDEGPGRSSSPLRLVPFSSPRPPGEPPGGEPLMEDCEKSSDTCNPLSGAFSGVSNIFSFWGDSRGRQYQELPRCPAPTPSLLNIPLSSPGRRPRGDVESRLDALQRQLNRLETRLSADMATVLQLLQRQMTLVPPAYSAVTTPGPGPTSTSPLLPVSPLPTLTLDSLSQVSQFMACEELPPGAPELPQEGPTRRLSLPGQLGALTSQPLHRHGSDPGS

[15] = Unbound brain concentration in sc dosed C57BL/6 mouse measured after 30 mins by LC-FTICR-MS analysis; format: ADME, organism-based; conditions: in vivo, 0.5 h; procedure, shortened: as §1
[16] = Unbound brain concentration in sc dosed C57BL/6 mouse measured after 15 mins by LC-FTICR-MS analysis; format: ADME, organism-based; conditions: in vivo, 0.25 h; procedure, shortened: as §1
[17] = Drug concentration in sc dosed C57BL/6 mouse liver measured after 30 mins by LC-FTICR-MS analysis; format: ADME, organism-based; conditions: read-out: Ct; procedure, shortened: as §1
[18] = target: T1, Phospholipase D1 (Homo sapiens, UniProt Q13393); assay: Inhibition of PLD1 (unknown origin) expressed in human HEK cells by immunoprecipitation assay; format: cell-based
T1 sequence (Q13393 whole entry): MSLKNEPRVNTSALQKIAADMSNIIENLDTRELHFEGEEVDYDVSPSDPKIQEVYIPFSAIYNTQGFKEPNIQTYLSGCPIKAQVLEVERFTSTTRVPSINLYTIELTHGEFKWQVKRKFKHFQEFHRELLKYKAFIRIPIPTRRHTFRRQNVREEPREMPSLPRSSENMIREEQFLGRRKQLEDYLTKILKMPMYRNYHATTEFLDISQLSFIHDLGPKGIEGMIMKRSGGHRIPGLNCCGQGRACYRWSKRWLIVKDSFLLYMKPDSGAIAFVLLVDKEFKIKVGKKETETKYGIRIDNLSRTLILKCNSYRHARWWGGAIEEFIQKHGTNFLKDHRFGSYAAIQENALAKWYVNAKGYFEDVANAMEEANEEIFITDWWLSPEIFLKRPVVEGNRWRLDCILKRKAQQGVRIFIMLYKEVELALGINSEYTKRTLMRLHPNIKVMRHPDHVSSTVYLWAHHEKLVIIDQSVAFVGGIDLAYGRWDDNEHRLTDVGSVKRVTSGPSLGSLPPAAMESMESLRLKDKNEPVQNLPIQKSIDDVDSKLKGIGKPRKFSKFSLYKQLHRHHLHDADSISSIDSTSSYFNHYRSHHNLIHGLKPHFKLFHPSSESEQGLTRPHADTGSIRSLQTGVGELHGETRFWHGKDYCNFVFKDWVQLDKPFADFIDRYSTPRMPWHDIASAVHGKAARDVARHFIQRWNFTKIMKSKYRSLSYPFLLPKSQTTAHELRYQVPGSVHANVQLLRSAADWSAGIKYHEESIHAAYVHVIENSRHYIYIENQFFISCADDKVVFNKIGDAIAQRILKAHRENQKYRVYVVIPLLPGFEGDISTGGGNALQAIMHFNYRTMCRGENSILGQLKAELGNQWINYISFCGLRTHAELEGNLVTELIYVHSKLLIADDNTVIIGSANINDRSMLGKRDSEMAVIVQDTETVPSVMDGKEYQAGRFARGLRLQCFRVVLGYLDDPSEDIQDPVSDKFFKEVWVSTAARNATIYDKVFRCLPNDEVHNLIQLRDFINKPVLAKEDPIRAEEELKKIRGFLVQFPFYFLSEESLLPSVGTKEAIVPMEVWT

[19] = target: T2, Cytochrome P450 1A2 (Homo sapiens, UniProt P05177); assay: Inhibition of CYP1A2 (unknown origin); format: ADME
T2 sequence (P05177 whole entry): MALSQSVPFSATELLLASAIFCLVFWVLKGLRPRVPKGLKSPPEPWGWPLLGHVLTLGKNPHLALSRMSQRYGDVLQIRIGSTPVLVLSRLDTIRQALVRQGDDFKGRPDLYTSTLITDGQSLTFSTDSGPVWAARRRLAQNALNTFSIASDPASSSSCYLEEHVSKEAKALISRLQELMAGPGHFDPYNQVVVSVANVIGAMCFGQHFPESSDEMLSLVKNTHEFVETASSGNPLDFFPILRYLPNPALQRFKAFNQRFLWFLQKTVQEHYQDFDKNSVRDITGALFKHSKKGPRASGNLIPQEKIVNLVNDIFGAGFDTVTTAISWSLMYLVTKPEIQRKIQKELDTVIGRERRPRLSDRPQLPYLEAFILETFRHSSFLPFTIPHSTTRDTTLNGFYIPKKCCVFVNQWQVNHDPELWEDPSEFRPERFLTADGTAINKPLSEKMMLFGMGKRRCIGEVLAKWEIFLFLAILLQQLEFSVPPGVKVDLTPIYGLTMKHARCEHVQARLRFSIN

[20] = target: Phospholipase D2 (Homo sapiens, UniProt O14939); assay: Inhibition of PLD2 (unknown origin) expressed in human HEK cells by immunoprecipitation; format: cell-based
Chain of Phospholipase D2 (O14939 whole entry): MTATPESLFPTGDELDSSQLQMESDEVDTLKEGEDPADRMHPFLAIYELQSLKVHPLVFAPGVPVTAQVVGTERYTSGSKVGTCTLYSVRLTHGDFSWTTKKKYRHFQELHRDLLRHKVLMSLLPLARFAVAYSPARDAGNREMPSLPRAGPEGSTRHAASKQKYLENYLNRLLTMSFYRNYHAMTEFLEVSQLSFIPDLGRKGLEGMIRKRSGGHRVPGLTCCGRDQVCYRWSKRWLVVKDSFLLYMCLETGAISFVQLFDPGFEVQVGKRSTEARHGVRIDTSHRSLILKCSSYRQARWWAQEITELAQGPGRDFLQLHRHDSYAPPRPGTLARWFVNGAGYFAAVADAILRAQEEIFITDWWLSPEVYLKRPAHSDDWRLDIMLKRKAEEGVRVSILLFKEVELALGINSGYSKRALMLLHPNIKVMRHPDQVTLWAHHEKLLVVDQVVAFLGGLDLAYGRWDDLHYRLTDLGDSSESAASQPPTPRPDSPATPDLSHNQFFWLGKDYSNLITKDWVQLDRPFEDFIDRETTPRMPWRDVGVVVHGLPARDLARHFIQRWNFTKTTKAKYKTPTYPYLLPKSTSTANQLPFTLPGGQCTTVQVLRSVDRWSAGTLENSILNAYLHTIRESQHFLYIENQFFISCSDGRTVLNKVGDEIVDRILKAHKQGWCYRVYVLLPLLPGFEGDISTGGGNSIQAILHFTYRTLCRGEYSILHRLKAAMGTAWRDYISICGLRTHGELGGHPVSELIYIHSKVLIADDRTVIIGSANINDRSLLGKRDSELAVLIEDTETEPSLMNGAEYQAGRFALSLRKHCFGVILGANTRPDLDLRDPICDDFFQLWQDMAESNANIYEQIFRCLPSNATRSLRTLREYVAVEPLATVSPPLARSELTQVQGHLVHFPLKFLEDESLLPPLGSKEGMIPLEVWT
Procedure, shortened: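 PLD1 or PLD2 immunoprecipitated from HEK-293 cell lysates and captured on plate with an antibody (ELISA format); 08:0 phosphatidylcholine substrate; released choline detected by Amplex Red readout.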

[21] = Cmax in sc dosed C57BL/6 mouse by LC-MS/MS analysis; format: ADME, organism-based; design: route subcutaneous; conditions: in vivo
[22] = Kinetic solubility of compound at pH 6.8; format: physicochemical; conditions: buffer, read-out: Kinetic_solubility
Procedure, shortened: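 Kinetic solubility measured at pH 6.8.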

[23] = Plasma protein binding in sc dosed C57BL/6 mouse assessed as unbound fraction by LC-MS/MS analysis; format: ADME, organism-based; conditions: in vivo

C[C@@H]1CN(C(=O)[C@H](C)N2CCC(n3c(=O)[nH]c4ccccc43)CC2)C[C@@H](C)N1
concentration at 0.5 h [1]: 109 ng/g
Papp [2]: 5.1 ×10⁻⁶ cm/s
CLint scaled [3]: 64 mL/min/kg
PPB [4]: 36.3%
Tmax [5]: 3 h
Kp uu [6]: 0.8
IC50 [7]: > 10 µM
CL free [8]: 84 mL/min/kg
efflux ratio [9]: 9.2
concentration at 1 h [10]: 117 ng/g
IC50 [11]: > 10 µM
IC50 [12]: > 10 µM
clearance [13]: 28 mL/min/kg
IC50 [14]: > 30 µM
Drug uptake(free) [15]: 49.5 nM
Drug uptake(free) [16]: 38.1 nM
concentration at 0.5 h [17]: 7160 ng/g
IC50 [18]: 0.044 µM
IC50 [19]: > 10 µM
IC50 [20]: 0.23 µM
Cmax [21]: 2960 ng/mL
solubility kinetic [22]: 72.6 µg/mL (≈ 188 µM)
Fu [23]: 17.5%
